Experiment [1] can be described thus: inhibitors of TNFa-induced NFkB p65 translocation, primary screen, imaging, HUVEC, MLSMR starter and 10KST1 sets (AID 438;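 active means inhibition above 20% together with a positive visual image hit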;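 further: compound added about 3h40 before a 20 min TNFalpha stimulation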;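 on inhibition: signal is the nuclear over cytoplasmic p65 intensity ratio per well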). As to conditions: HUVEC TNFa-induced p65 nuclear translocation; cell count: measured here: nuclei count (cytotoxicity indicator), at 2.08 µM; inhibition: at 2 µM, stronger effect = higher value, 0% TNFa-plus-vehicle, 100% no-TNFa wells.
Experiment [2] in a line: inhibitors of mutant huntingtin aggregation, primary screen, imaging, exon1htt(103Q)mCFP cells, high-content imaging (AID 483;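 active means visual image review flags a hit and inhibition of aggregation exceeds 20%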;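 further: compound exposure lasted 3 days before fixation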;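 on nuclei count: percent of the per-plate median nuclei count of sample wells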). The conditions noted are these: exon1htt(103Q)mCFP cell line, aggregate imaging, at 2 µM; inhibition of aggregation: stronger effect = higher value; nuclei count: measured here: cell count, toxicity.
A short description of experiment [3]: inhibitors of E-selectin induction by TNFa, primary screen, imaging, HUVEC, immunofluorescence, MLSMR starter and 10KST1 sets (AID 487;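 active means visually confirmed hit in the image check and inhibition above 20%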;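 on inhibition: signal is fraction of cell area covered by stained E-selectin grains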;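 on nuclei count: 100% = median nuclei count of all wells on the same plate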). As to conditions: HUVEC TNFalpha-induced E-selectin immunofluorescence imaging, at 2 µM; inhibition: stronger effect = higher value; nuclei count: measured here: cell number, toxicity.
The target in experiment [4] is Voltage-gated potassium channel subunit beta-2 (Rattus norvegicus) (UniProt P62483). The experiment is described as follows: KvBeta enzyme negative modulators, primary screen, biochemical, NADPH fluorescence (AID 622;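 active means fluorescence slope higher than the sample average by over 3 SD, cut at about -0.22 in these data, passing the limit was not always enough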;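 further: slope of raw intensity against log time taken from 70 to 1610 s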). As to conditions: recombinant KvBeta, 4-cyanobenzaldehyde reduction, at 10 µM, stronger effect = higher value.
Experiment [5] shares this target. In words: KvBeta positive modulators, primary screen, biochemical, NADPH fluorescence (AID 623;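 active means NADPH fluorescence slope more negative than the mean of all samples by about 3 SD, 99.7% confidence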;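 further: fluorescence intensity change per second fitted from 20 to 320 s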). The conditions noted are these: Recombinant KvBeta, NADPH fluorescence decrease slope, 10 min; at 10 µM; stronger effect = lower value.
The target of experiment [6] is Muscarinic acetylcholine receptor M4 (Homo sapiens) (UniProt P08173). In words: compounds altering M4/GIRK thallium flux, either direction, primary screen, M4 allosteric agonist project, cell-based, HEK293 M4/GIRK, BTC-AM (AID 625;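 active means fluorescence slope after compound addition differing from the mean of all tested samples at 99.7% confidence, mostly higher but some lower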;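 further: thallium influx through GIRK channels coupled to M4 in HEK293 cells with BTC-AM dye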). The conditions noted are these: at 10 µM, actives lie on both sides. In a few lines:
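assay system = HEK293 cells with M4 receptor and GIRK channels | medium = pH 7.3 thallium assay buffer | doses = 10 µM final, single point | timing = cells overnight at 37 °C, BTC-AM loading 1 h, reads 2 min total | signal = BTC-AM fluorescence, 1 Hz kinetic reads | read-out = post-addition slope, 15–24 s, of baseline-normalized fluorescence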

Experiment [7] can be described thus: inhibitors of Sendai virus-induced IRF3 signaling, primary screen, TLR/RLR signaling modifier project, cell-based, Sendai virus stimulus, luciferase, 10K MLSCN set (AID 602276).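 Further: firefly luciferase from ISG56 promoter only with Renilla not read in this screen; 0% = Sendai virus plus DMSO and 100% = medium plus DMSO without virus.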 As to conditions: HEK293 RL24 IRF3 luciferase reporter, at 10 µM, stronger effect = higher value. For orientation: A reporter such as luciferase makes a cellular process visible.
Experiment [8] is described as follows: inhibitors of poly I:C-induced TLR3 signaling, primary screen, cell-based, poly I:C stimulus, luciferase, 10K MLSCN set (AID 602277;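 active means inhibition of the reporter signal at or above 50%; inactive means inhibition below 50%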). The conditions noted are these: HEK293-TLR3 RL24 IRF3 luciferase reporter, at 10 µM, stronger effect = higher value.

Active and inactive are the calls of the source.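 How the source made its calls, unless noted: active means inhibition at or above 50% at 10 µM; inactive means inhibition below 50%.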

This is an account of results in PubChem BioAssay.

Sequence of Muscarinic acetylcholine receptor M4 (Homo sapiens) (P08173 whole entry, looked up): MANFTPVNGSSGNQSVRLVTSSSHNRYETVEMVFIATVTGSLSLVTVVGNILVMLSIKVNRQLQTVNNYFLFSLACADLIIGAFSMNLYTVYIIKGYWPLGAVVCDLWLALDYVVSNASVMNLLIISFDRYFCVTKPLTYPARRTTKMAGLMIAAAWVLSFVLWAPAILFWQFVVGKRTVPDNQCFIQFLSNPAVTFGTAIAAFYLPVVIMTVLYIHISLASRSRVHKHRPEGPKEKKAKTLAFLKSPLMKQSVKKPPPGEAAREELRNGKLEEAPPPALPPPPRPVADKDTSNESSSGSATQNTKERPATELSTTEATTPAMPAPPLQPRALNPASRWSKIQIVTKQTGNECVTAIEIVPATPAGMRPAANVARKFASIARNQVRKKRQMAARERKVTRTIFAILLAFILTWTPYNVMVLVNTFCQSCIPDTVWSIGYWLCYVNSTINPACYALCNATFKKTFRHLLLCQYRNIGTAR
Sequence of Voltage-gated potassium channel subunit beta-2 (Rattus norvegicus) (P62483 whole entry, looked up): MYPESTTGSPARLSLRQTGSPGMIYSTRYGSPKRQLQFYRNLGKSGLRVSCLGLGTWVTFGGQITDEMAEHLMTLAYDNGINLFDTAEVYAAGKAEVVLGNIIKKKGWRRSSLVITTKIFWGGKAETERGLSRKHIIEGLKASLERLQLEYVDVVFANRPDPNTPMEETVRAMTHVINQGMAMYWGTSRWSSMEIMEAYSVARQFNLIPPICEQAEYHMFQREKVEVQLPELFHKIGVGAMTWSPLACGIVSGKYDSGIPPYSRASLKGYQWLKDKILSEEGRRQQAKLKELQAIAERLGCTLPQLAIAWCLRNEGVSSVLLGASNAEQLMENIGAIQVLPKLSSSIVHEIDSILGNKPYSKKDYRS

Turning to `CCN(CC)C(=O)CN(c1cc(Cl)ccc1OC)S(C)(=O)=O`, in experiment [1], the cell count came to 776. In addition, the inhibition in experiment [1] was -2.4% (inactive); in experiment [3], 41.2% (inactive); in experiment [7] it was 7.69% (inactive); in experiment [8], 10.1% (inactive). Moreover, the inhibition of aggregation in experiment [2] is -2.7% (inactive). The nuclei count in experiment [2] came out at 108%; in experiment [3], 96%. Moreover, the results for the fluorescence slope in experiment [4] and in experiment [6] were -0.577 (inactive) and 0.00573 (inactive), respectively. Further, the NADPH fluorescence slope in experiment [5] was 4.8e-07 (inactive).
For the molecule `Cn1cc(C(=O)NC2CCCCCCC2)c(=O)c2cc(S(=O)(=O)N3CCCC3)ccc21`, in experiment [1], the cell count was found to be 614. Moreover, the inhibition in experiment [1] was 3.5% (inactive); in experiment [3], -3.4% (inactive); in experiment [7] it was 10.2% (inactive); in experiment [8] it was 24.5% (inactive). The inhibition of aggregation in experiment [2] was 8.6% (inactive). In addition, the nuclei count in experiment [2] amounted to 109%; in experiment [3], 106%. Also, the fluorescence slope in experiment [4] was -0.319 (inactive); in experiment [6], 0.00744 (inactive). Besides, in experiment [5], the NADPH fluorescence slope is -4.1e-05 (inactive).
For the molecule `Cc1ccccc1CN1CCNC1=O`, the cell count in experiment [1] worked out at 624. In addition, the inhibition in experiment [1] was 40.3% (active); in experiment [3], -69.6% (inactive); in experiment [7], 23.3% (inactive); in experiment [8], 26.8% (inactive). In addition, the inhibition of aggregation in experiment [2] was 7% (inactive). In addition, the nuclei count came to 88.7% in experiment [2] and 138% in experiment [3]. Moreover, the fluorescence slope in experiment [4] was -0.558 (inactive); in experiment [6], 0.00621 (inactive). Further, in experiment [5], the NADPH fluorescence slope was -4e-05 (inactive).
In the case of `CC(C)CCNC(=O)NC(=O)CN1C(=O)NC2(CCCCC2)C1=O`, the cell count in experiment [1] was found to be 560. Besides, the inhibition in experiment [1] is -14.9% (inactive); in experiment [3], -209% (inactive); in experiment [7] it was -8.08% (inactive); in experiment [8], -2.49% (inactive). For the same molecule, the inhibition of aggregation in experiment [2] was 13.2% (inactive). The results for the nuclei count in experiment [2] and in experiment [3] were 106% and 87%, respectively. Moreover, the fluorescence slope was -0.498 (inactive) in experiment [4] and 0.00636 (inactive) in experiment [6]. Also, the NADPH fluorescence slope in experiment [5] was 7.2e-05 (inactive).
Consider `O=C(Cn1c(SCC(=O)N2CCCc3ccccc32)nc2ccccc21)N1CCCC1`, for which the cell count in experiment [1] came out at 723. Also, the inhibition in experiment [1] is -5.1% (inactive); in experiment [3] it was -126% (inactive); in experiment [7] it was 1.52% (inactive); in experiment [8], 20.1% (inactive). Besides, the inhibition of aggregation in experiment [2] is -15.7% (inactive). Further, the nuclei count in experiment [2] worked out at 107%; in experiment [3], 124%. Moreover, the fluorescence slope in experiment [4] was -0.458 (inactive); in experiment [6], 0.00587 (inactive). In addition, in experiment [5], the NADPH fluorescence slope is -3.6e-05 (inactive).
As to `COC(=O)C(C)Oc1ccc2c3c(c(=O)oc2c1)CCCCC3` (stereo not given), in experiment [1], the cell count was 648. Further, the inhibition was -7.8% (inactive) in experiment [1], -170% (inactive) in experiment [3], 9.54% (inactive) in experiment [7] and 12.4% (inactive) in experiment [8]. In addition, the inhibition of aggregation in experiment [2] was -24.4% (inactive). In addition, the figures for the nuclei count in experiment [2] and in experiment [3] were 106% and 103%, respectively. In addition, the results for the fluorescence slope in experiment [4] and in experiment [6] were -0.496 (inactive) and 0.00349 (inactive), respectively. Moreover, the NADPH fluorescence slope in experiment [5] is -1.7e-05 (inactive).
Consider `O=C(O)CCc1ccc(-c2ccccc2)n1CC(=O)O`, for which the cell count in experiment [1] came out at 355. The inhibition in experiment [1] was 2.4% (inactive); in experiment [3] it was -36.5% (inactive); in experiment [7], -9.35% (inactive); in experiment [8] it was -25.1% (inactive). The inhibition of aggregation in experiment [2] is -3.7% (inactive). The nuclei count in experiment [2] worked out at 112%; in experiment [3], 114%. Moreover, the fluorescence slope in experiment [4] was -0.564 (inactive); in experiment [6] it was 0.00623 (inactive). Moreover, in experiment [5], the NADPH fluorescence slope is -7.8e-05 (inactive).
As to `COc1cccc2c(=O)c3c(cnn3C)n(C)c12`, the cell count in experiment [1] came to 279. In addition, the inhibition is 16.3% (inactive) in experiment [1], -37.2% (inactive) in experiment [3], -10.8% (inactive) in experiment [7] and -29.4% (inactive) in experiment [8]. The inhibition of aggregation in experiment [2] is -31.5% (inactive). Moreover, the nuclei count in experiment [2] was 52.8%; in experiment [3], 111%. Also, the fluorescence slope in experiment [4] was -0.412 (inactive); in experiment [6], 0.00385 (inactive). The NADPH fluorescence slope in experiment [5] is 3.1e-05 (inactive).
As for `O=C(Cc1c(O)c2ccccc2[nH]c1=O)NCc1ccc(F)cc1`, the cell count in experiment [1] turned out to be 251. In addition, the inhibition in experiment [1] is 4.3% (inactive); in experiment [3], -25.6% (inactive); in experiment [7] it was 20.7% (inactive); in experiment [8] it was 24.8% (inactive). The inhibition of aggregation in experiment [2] is 18.1% (inactive). In addition, the results for the nuclei count in experiment [2] and in experiment [3] were 61.3% and 115%, respectively. The fluorescence slope in experiment [4] was -0.544 (inactive); in experiment [6], 0.00681 (inactive). The NADPH fluorescence slope in experiment [5] is -2e-05 (inactive).
Turning to `Cn1nnnc1SCC(=O)NCc1ccco1`, in experiment [1], the cell count is 467. The inhibition in experiment [1] was 4.6% (inactive); in experiment [3], -60.2% (inactive); in experiment [7] it was -10.5% (inactive); in experiment [8] it was -15.1% (inactive). Moreover, the inhibition of aggregation in experiment [2] is -7.3% (inactive). For the same molecule, the values for the nuclei count in experiment [2] and in experiment [3] were 133% and 172%, respectively. In addition, the fluorescence slope is -0.443 (inactive) in experiment [4] and 0.00818 (inactive) in experiment [6]. Further, in experiment [5], the NADPH fluorescence slope is 0.000107 (inactive).

Broadly, the inhibition is the relative decrease from the control value, in per cent.
